Measured values: publication PMC11390321 (Cancer chemotherapy and pharmacology, 2024)

Legend:
[1] = Dose linearity study: single IV dose PK, noncompartmental analysis; type: in vivo, female BALB/c mice; conditions: for β, slope of Ln(AUC0-∞) versus Ln(dose): 2–60 mg/kg IV, power model; for AUC(0-inf) / Cmax / Tmax / Vd / half-life / AUC(0-t) / clearance: female, BALB/c, mouse, iv; for AUC(0-inf) / Cmax / Tmax / Vd / half-life / AUC(0-t) / clearance / AUC0-t/dose / AUC0-∞ /dose / AUC0–360/dose / AUCextrap / Cmax/dose / Tlast: plasma; for clearance: CL; for AUC extrapolated beyond 24 h in tissues: tissues with a quantifiable 24 h sample; for 0–24 h feces / 0–24 h urine: unchanged drug
Method in brief: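 Single ~30 s tail-vein bolus of test compound in 12% captisol (pH 4, acetic acid), 2.0, 6.0, 20 or 60 mg/kg, female BALB/c mice 5–7 weeks old, N=3 per time point. Plasma and tissues taken 5–1,440 min; pooled 24 h urine/feces from metabolic cages. LC-MS/MS with [D7] internal standard. NCA, Bailer AUC. Dose linearity via slope of Ln AUC0-∞ versus Ln dose against β=1.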

[2] = clinical; cited from earlier work

β, slope of Ln(AUC0-∞) versus Ln(dose) ([1]; Brain): 1.17 (95% CI: 0.786 – 1.56)
β, slope of Ln(AUC0-∞) versus Ln(dose) ([1]; Kidney): 1.35 (95% CI: 0.960 – 1.73)
β, slope of Ln(AUC0-∞) versus Ln(dose) ([1]; Lung): 1.30 (95% CI: 0.804 – 1.79)
unchanged drug recovered in feces ([1]; across all groups (2–60 mg/kg IV), 0–24 h): < 4%
increase in volume of distribution (Vd) ([1]; between 2 and 60 mg/kg IV): more than 3 fold
AUC(0-inf) ([1]; 2 mg/kg): 867 ng·h/mL
Cmax ([1]; 2 mg/kg): 1480 ng/mL
Tmax ([1]; 2 mg/kg): 5 min
Vd ([1]; 2 mg/kg): 8.49 L/kg
half-life ([1]; 2 mg/kg): 2.55 h
AUC(0-t) ([1]; 2 mg/kg, AUC0-t, 2.0 mg/kg IV): 765 ng·h/mL
AUC(0-t) ([1]; 2 mg/kg, AUC0–360, plasma, 2.0 mg/kg IV): 765 ng·h/mL
AUC(0-inf) ([1]; 6 mg/kg): 2450 ng·h/mL
Cmax ([1]; 6 mg/kg): 3470 ng/mL
Tmax ([1]; 6 mg/kg): 5 min
Vd ([1]; 6 mg/kg): 9.63 L/kg
half-life ([1]; 6 mg/kg): 2.73 h
AUC(0-t) ([1]; 6 mg/kg, AUC0-t, 6.0 mg/kg IV): 2100 ng·h/mL
AUC(0-t) ([1]; 6 mg/kg, AUC0–360, plasma, 6.0 mg/kg IV): 2100 ng·h/mL
AUC(0-inf) ([1]; 20 mg/kg): 10200 ng·h/mL
Cmax ([1]; 20 mg/kg): 10200 ng/mL
Tmax ([1]; 20 mg/kg): 5 min
Vd ([1]; 20 mg/kg): 11.9 L/kg
half-life ([1]; 20 mg/kg): 4.22 h
AUC(0-t) ([1]; 20 mg/kg, AUC0-t, 20 mg/kg IV): 10100 ng·h/mL
AUC(0-t) ([1]; 20 mg/kg, AUC0–360, plasma, 20 mg/kg IV): 7070 ng·h/mL
clearance ([1]; 20 mg/kg, calculated using AUC0-∞, 20 mg/kg IV): 32.6 mL/min/kg
clearance ([1]; 20 mg/kg, calculated using AUC0–360, 20 mg/kg IV): 47.2 mL/min/kg
AUC(0-inf) ([1]; 60 mg/kg): 35400 ng·h/mL
Cmax ([1]; 60 mg/kg): 21200 ng/mL
Tmax ([1]; 60 mg/kg): 5 min
Vd ([1]; 60 mg/kg): 25.6 L/kg
half-life ([1]; 60 mg/kg): 10.5 h
AUC(0-t) ([1]; 60 mg/kg, AUC0-t, 60 mg/kg IV): 29400 ng·h/mL
AUC(0-t) ([1]; 60 mg/kg, AUC0–360, plasma, 60 mg/kg IV): 15500 ng·h/mL
AUC0-t/dose ([1]; 2.0 mg/kg IV): 23.0
AUC0-∞ /dose ([1]; 2.0 mg/kg IV): 26.0
AUC0–360/dose ([1]; 2.0 mg/kg IV): 23.0
AUCextrap ([1]; 2.0 mg/kg IV): 11.7%
Cmax/dose ([1]; 2.0 mg/kg IV): 0.738
Tlast ([1]; 2.0 mg/kg IV): 360 min
AUC0-t/dose ([1]; 6.0 mg/kg IV): 21.1
AUC0-∞ /dose ([1]; 6.0 mg/kg IV): 24.6
AUC0–360/dose ([1]; 6.0 mg/kg IV): 21.1
AUCextrap ([1]; 6.0 mg/kg IV): 14.2%
Cmax/dose ([1]; 6.0 mg/kg IV): 0.578
Tlast ([1]; 6.0 mg/kg IV): 360 min
AUC0-t/dose ([1]; 20 mg/kg IV): 30.3
AUC0-∞ /dose ([1]; 20 mg/kg IV): 30.7
AUC0–360/dose ([1]; 20 mg/kg IV): 21.2
AUCextrap ([1]; 20 mg/kg IV): 1.39%
Cmax/dose ([1]; 20 mg/kg IV): 0.512
AUC0-t/dose ([1]; 60 mg/kg IV): 29.4
AUC0-∞ /dose ([1]; 60 mg/kg IV): 35.4
AUC0–360/dose ([1]; 60 mg/kg IV): 15.5
AUCextrap ([1]; 60 mg/kg IV): 17.0%
Cmax/dose ([1]; 60 mg/kg IV): 0.353
AUC extrapolated beyond 24 h in tissues ([1]; 60 mg/kg): > 20%
AUC extrapolated beyond 24 h in tissues ([1]; 2, 6 and 20 mg/kg groups): < 3%
0–24 h feces ([1]; 2.0 mg/kg IV): 1.78 % dose
0–24 h urine ([1]; 2.0 mg/kg IV): 40.6 % dose
0–24 h feces ([1]; 6.0 mg/kg IV): 3.41 % dose
0–24 h urine ([1]; 6.0 mg/kg IV): 49.2 % dose
0–24 h feces ([1]; 20 mg/kg IV): 1.48 % dose
0–24 h urine ([1]; 20 mg/kg IV): 55.8 % dose
0–24 h feces ([1]; 60 mg/kg IV): 2.02 % dose
0–24 h urine ([1]; 60 mg/kg IV, 60 mg/kg): 28 % dose
Compound: CNCc1ccc(-c2cc(-c3nc(-c4ccc(S(=O)(=O)C(C)C)cc4)cnc3N)on2)cc1 [berzosertib]
clinically associated toxicities [2]: bone marrow toxicities including neutropenia, thrombocytopenia, leukocytopenia, lymphocytopenia, and anemia
